GalR3 antag: GalR3 antagonists in HEK293 cells, primary screen, cell-based, fluorescence readout | HEK293 GalR3-CNG cAMP membrane potential fluorescence; galR3 body fused to GalR1 C-terminus | actives 0.44% (n = 360,000) | Galanin receptor type 3 (Homo sapiens), O60755 | inhibition, % at 3 µM;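 active means inhibition above the screen-wide average plus 3 SD, cut at about 13% in these data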;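 further: forskolin and galanin both at EC90 stimulate the cells; cAMP rise reported by CNG channel membrane potential dye signal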
Arr AP2 block: inhibitors of beta-arrestin/AP2 binding, primary screen, biochemical, GPCR trafficking, flow cytometry | beta-arrestin 1 C-terminal peptide binding to AP2 beta2-adaptin appendage (human) | inhibition, % at 10 µM | AID 504490, 2011 | actives 0.31% (n = 340,000) | FITC-arrestin peptide / GST-AP2 beads; AP2 beta2 appendage carries R879A mutation;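 active means inhibition above a set limit, near 3 SD of compounds lacking own fluorescence, cut at about 54% in these data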
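System: GST-AP2 R879A glutathione beads | Also added: FITC-arrestin peptide, 50 nM | Times: 12 min plus 1 h, RT | Signal: Bead flow cytometry, FITC channel | Buffer or medium: PBS with 0.05% Tween 20 and 0.1% BSA | Read-out basis: Percent drop in bead-associated FITC signal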
GC-A act: GC-A stimulated cGMP production enhancers – HEK293 GC-A cells, cGMP TR-FRET, EC30 ANP, primary screen. Atrial natriuretic peptide receptor 1 (Homo sapiens), P16066. 0% at EC30 ANP, 100% saturating ANP. activation, % at 10 µM. actives 0.14% (n = 370,000); in the data active means activation above about 40%
NPR2 activator: human GC-B receptor activators, primary screen, HEK293 GC-B cells, cGMP TR-FRET, EC30 CNP; Atrial natriuretic peptide receptor 2 (Homo sapiens), P20594; 0% at EC30 CNP, 100% saturating CNP; activation, % at 10 µM; actives 0.11% (n = 370,000);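 active means activation at 10 µM reaching about 35% in either raw or pattern-adjusted values, limit read from the data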
GalR3 antag conf: GalR3 antagonist hit confirmation, cell-based, fluorescence, triplicate; shares compounds with GalR3 antag; HEK293 GalR3 CNG cAMP biosensor, membrane potential fluorescence; galR3 fused to GalR1 carboxy tail; challenged with forskolin and galanin at EC90; inhibition, % at 3 µM; actives 59% (n = 1,600); AID 652245, 2013;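 active means inhibition above the primary screen's cutoff, the mean inhibition of all screened compounds plus 3 SD, cut at about 13% in these data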
HEK-CNG parental: nonspecific cAMP agonists in parental HEK-CNG cells, counter-screen for GalR3 antagonist project, cell-based, fluorescence, high throughput; shares compounds with GalR3 antag; HEK293-CNG parental cells, cAMP membrane potential fluorescence; normalised: DMSO wells 0%, forskolin wells 100%; activation, % at 3 µM; actives 10% (n = 1,600); AID 652268, 2013; in the data active means activation above about 1.3%
A number is an active result; ! = a repeat was not active. Compounds with a hit are over-represented: about 0.94% of the library has one in this group of screens.

Screening CC(=O)OCCN(C)c1cc(SC(C)C)c2nonc2c1[N+](=O)[O-] returned GalR3 antag inactive, Arr AP2 block inactive, GC-A act inactive and NPR2 activator inactive.
`Cc1cc(C)n(C(=O)COc2ccc(Cl)cc2Cl)n1` gave GalR3 antag 14, Arr AP2 block inactive, GC-A act inactive, NPR2 activator inactive, GalR3 antag conf 16 and HEK-CNG parental inactive.
`COc1ccc(OC)c(-n2c(-c3cc(-c4ccccc4)n[nH]3)n[nH]c2=S)c1` gave GalR3 antag inactive, Arr AP2 block inactive, GC-A act inactive and NPR2 activator inactive.
COc1ccc(NC(=O)c2ccc(CNc3c(NC4CCCCC4)c(=O)c3=O)cc2)c(OC)c1 was read as GalR3 antag 14.0!, Arr AP2 block inactive, GC-A act inactive, NPR2 activator inactive, GalR3 antag conf inactive and HEK-CNG parental inactive.
`NC(=O)c1nnn(Cc2cc(Cl)c(C(=O)c3ccc(Cl)cc3)c(Cl)c2)c1N` gave GalR3 antag 96.7, GC-A act inactive, NPR2 activator inactive, GalR3 antag conf 120.2 and HEK-CNG parental inactive.
Screening c1ccc2c(c1)OCC(CNc1ncnc3sccc13)O2 (centres undefined) returned GalR3 antag 97.1, Arr AP2 block inactive, GalR3 antag conf 104.8 and HEK-CNG parental inactive.
For Cc1[nH]c(=O)c(C#N)cc1-c1ccccc1 the results were GalR3 antag 20, Arr AP2 block inactive, GC-A act inactive, NPR2 activator inactive, GalR3 antag conf 20 and HEK-CNG parental inactive.
Fc1ccccc1N1CCN(CC2CC3C=CC2C3)CC1 (centres undefined) was read as GalR3 antag inactive, Arr AP2 block inactive, GC-A act inactive and NPR2 activator inactive.
`CCOc1cc(/C=C2\CN(C)C/C(=C\c3ccc(O)c(OCC)c3)C2=O)ccc1O` gave GalR3 antag inactive, Arr AP2 block inactive, GC-A act inactive and NPR2 activator inactive.
`O=C(Cc1ccc(NC(=O)C2CCCN(C(=O)c3ccccc3)C2)cc1)Nc1cccc(C(=O)N2CCCCC2)c1` (centres undefined) gave GalR3 antag inactive, GC-A act inactive and NPR2 activator inactive.
For COc1ccccc1NC(=O)CSc1nc(N)c(-c2ccccc2)c(=O)[nH]1 the results were GalR3 antag 46.4, Arr AP2 block inactive, GC-A act inactive, NPR2 activator inactive, GalR3 antag conf 38.3 and HEK-CNG parental inactive.
Cn1nc(C(C)(C)C)cc1C(=O)NCc1ccc(N2CCCC2=O)cc1 was read as GalR3 antag 98, Arr AP2 block inactive, GC-A act inactive, NPR2 activator inactive, GalR3 antag conf 104 and HEK-CNG parental inactive.
Screening Cc1nn(C)c(Cl)c1NC(=O)OCc1ccc(Cl)cc1Cl returned GalR3 antag 96.1, Arr AP2 block inactive, GC-A act inactive, NPR2 activator inactive, GalR3 antag conf 20.9 and HEK-CNG parental inactive.
For C#CCNC(=O)C[C@H]1C[C@@]2(C(=O)OCC)CCCC3=C2N(CCC3)C1=O the results were GC-A act inactive and NPR2 activator inactive.
CC(CNC(=O)[C@@H](Cc1ccccc1)NC(=O)[C@H]1O[C@@H](n2ccc(=O)[nH]c2=O)[C@H](O)[C@@H]1O)c1ccccc1 (some centres undefined) was read as GalR3 antag inactive, GC-A act inactive and NPR2 activator inactive.
O=C(NCC1CCCO1)C1CCC(=O)N1Cc1ccccc1Cl (centres undefined) was read as GalR3 antag inactive, Arr AP2 block inactive, GC-A act inactive and NPR2 activator inactive.
`Cc1cc(Cl)c(S(=O)(=O)NC2CCCC2)cc1OCC(=O)NC1CCCCC1` gave GalR3 antag 66, Arr AP2 block inactive, GC-A act inactive, NPR2 activator inactive, GalR3 antag conf 47 and HEK-CNG parental inactive.
For OCCN1CCN(CC(O)COc2ccc(C34CC5CC(CC(C5)C3)C4)cc2)CC1 (centres undefined) the results were GalR3 antag inactive, Arr AP2 block inactive, GC-A act inactive and NPR2 activator inactive.
COc1ccc(OCCOC(=O)c2[nH]c(C)c(C(C)=O)c2C)cc1 was read as GalR3 antag 16, Arr AP2 block inactive, GC-A act inactive, NPR2 activator inactive, GalR3 antag conf inactive and HEK-CNG parental inactive.
O=C(Nc1nc2ncccn2c1-c1ccccc1)C1CC1 was read as GC-A act inactive and NPR2 activator inactive.
For CCOC(=O)C1=C(COC(=O)c2c(OC)cccc2OC)NC(=O)NC1C (centres undefined) the results were GalR3 antag inactive, Arr AP2 block inactive, GC-A act inactive and NPR2 activator inactive.
Cc1cc(N2CCN(c3nc4ccccc4s3)CC2)n2ncnc2n1 was read as GalR3 antag 24, Arr AP2 block inactive, GC-A act inactive, NPR2 activator inactive, GalR3 antag conf 37 and HEK-CNG parental inactive.
For C=CCNC(=O)NC(=O)COC(=O)[C@H](C)NS(=O)(=O)c1c(C)c(C)cc(C)c1C the results were GalR3 antag inactive, Arr AP2 block inactive, GC-A act inactive and NPR2 activator inactive.
CCCc1ccc(O)c(N=Cc2cc(Br)cc(OCC)c2O)c1 was read as GalR3 antag 16.1, Arr AP2 block inactive, GC-A act inactive, NPR2 activator inactive, GalR3 antag conf inactive and HEK-CNG parental inactive.
Screening COC(=O)c1cnn2c(C(F)(F)F)cc(-c3ccccc3)nc12 returned GalR3 antag inactive, Arr AP2 block inactive, GC-A act inactive and NPR2 activator inactive.
CCN(C1CCCCC1)S(=O)(=O)c1ccc(S(=O)(=O)NCc2ccncc2)cc1 was read as GalR3 antag 16, Arr AP2 block inactive, GC-A act inactive, NPR2 activator inactive, GalR3 antag conf 49 and HEK-CNG parental inactive.
Screening O=S(=O)(NCc1ccncc1)c1ccc(Br)s1 returned GalR3 antag 105, Arr AP2 block inactive, GC-A act inactive, NPR2 activator inactive, GalR3 antag conf 116 and HEK-CNG parental inactive.
